Measured values published in ChEMBL document CHEMBL1139875, “Discovery of 4-aminobutyric acid derivatives possessing anticonvulsant and antinociceptive activities: a hybrid pharmacophore approach” (2007).
The source made the active and inactive calls. The calls are words filed in the database; no cut-off is given here.

Experiments:
Mus musculus [1] = experiment: Anticonvulsant activity in Swiss Albino mouse at 300 mg/kg, ip after 4 hrs by scPIC test; assay type: functional, organism-based; parameters: dose 300 mg/kg
Outline: (§1)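 Mice (Swiss, 20-25 g) given i.p. doses of 30, 100 and 300 mg/kg under ADD program protocols, three per group, examined at 0.5 and 4 h in MES, scPTZ, scSTY or scPIC seizure tests. Value is the minimum dose protecting half or more of the mice.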

Rattus norvegicus [2] = experiment: Antihyperalgesic effects in Sprague-Dawley rat SNL model assessed as duration of paw withdrawal at 100 mg/kg, ip after 1 hr, ip; assay type: functional; conditions: route intraperitoneal
Outline: (§2)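 L5 SNL rats (n = 4), dosed 100 mg/kg i.p. (vehicle 30% v/v PEG 400 in water). Pin-prick to midplantar ipsilateral left hindpaw; withdrawal duration, mean of three responses; ≥2 s defined abnormal. Mean ± SEM; one-way ANOVA with Bonferroni versus predrug.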

Rattus norvegicus [3] = experiment: Anti-cold allodynia effect in Sprague-Dawley rat SNL model assessed as duration of paw withdrawal 100 mg/kg, ip after 2.5 hrs; assay type: functional; conditions: route intraperitoneal
Outline: (§3)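 Left L5 spinal nerve ligation under pentobarbital (65 mg/kg i.p.). Allodynic rats dosed i.p. 100 mg/kg, vehicle 30% v/v PEG 400 in water. Acetone (100-200 µL) misted onto midplantar affected paw after 10 min acclimatization; paw withdrawal duration, mean of three samples at least 3 min apart; n = 4 rats.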

Mus musculus [4] = experiment: Anticonvulsant activity in Swiss Albino mouse at 300 mg/kg, ip after 4 hrs by scSTY test; assay type: functional, organism-based; parameters: dose 300 mg/kg; outline: as §1
Mus musculus [5] = experiment: Neurotoxicity in Swiss Albino mouse at 300 mg/kg, ip after 4 hrs by rotarod test; assay type: functional, organism-based; parameters: dose 300 mg/kg
Outline: (§4)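 Swiss mice (20-25 g) are trained on an accelerating rotorod (10 rpm, 3.2 cm rod), then injected i.p. at 30, 100 or 300 mg/kg, with three per group. Neurotoxicity means failure to keep equilibrium for at least 1 min in each of three trials, checked at 0.5 and 4 h. The value reported is the minimum dose affecting half or more of the mice.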

Mus musculus [6] = experiment: Anticonvulsant activity in Swiss Albino mouse at 300 mg/kg, ip after 0.5 hr by MES test; assay type: functional, organism-based; parameters: dose 300 mg/kg; outline: as §1
Rattus norvegicus [7] = experiment: Anti-cold allodynia effect in Sprague-Dawley rat SNL model assessed as duration of paw withdrawal 100 mg/kg, ip after 1 hrs; assay type: functional; conditions: route intraperitoneal; outline: as §3
Rattus norvegicus [8] = experiment: Anti-cold allodynia effect in Sprague-Dawley rat SNL model assessed as duration of paw withdrawal 100 mg/kg, ip after 2 hrs; assay type: functional; conditions: route intraperitoneal; outline: as §3
Rattus norvegicus [9] = experiment: Antihyperalgesic effects in Sprague-Dawley rat CCI model assessed as duration of paw withdrawal at 100 mg/kg, ip after 2.5 hrs; assay type: functional; conditions: route intraperitoneal
Mus musculus [10] = experiment: Anticonvulsant activity in Swiss Albino mouse at 300 mg/kg, ip after 4 hrs by MES test; assay type: functional, organism-based; parameters: dose 300 mg/kg; outline: as §1
Mus musculus [11] = experiment: Neurotoxicity in Swiss Albino mouse at 300 mg/kg, ip after 0.5 hr by rotarod test; assay type: functional, organism-based; parameters: dose 300 mg/kg; outline: as §4
Rattus norvegicus [12] = experiment: Effect on spontaneous pain in Sprague-Dawley rat CCI model assessed as duration of paw withdrawal at 100 mg/kg, ip after 2 hrs; assay type: functional; conditions: route intraperitoneal
Outline: (§5)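 Unilateral CCI of sciatic nerve (Bennett and Xie) in Sprague-Dawley rats under i.p. pentobarbital sodium (65 mg/kg). Spontaneous pain is scored over 5 min after 10 min acclimatization, as cumulative time the ipsilateral paw is held off the floor. Paw lifts from locomotion or repositioning are excluded. Drug is given at 100 mg/kg i.p. with 30% v/v PEG 400 vehicle. Mean ± SEM, n = 4, compared with predrug by ANOVA/Bonferroni.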

Mus musculus [13] = experiment: Anticonvulsant activity in Swiss Albino mouse at 300 mg/kg, ip after 0.5 hr by scPIC test; assay type: functional, organism-based; parameters: dose 300 mg/kg; outline: as §1
Rattus norvegicus [14] = experiment: Antihyperalgesic effects in Sprague-Dawley rat CCI model assessed as duration of paw withdrawal at 100 mg/kg, ip after 1.5 hrs; assay type: functional; conditions: route intraperitoneal
Rattus norvegicus [15] = experiment: Antihyperalgesic effects in Sprague-Dawley rat SNL model assessed as duration of paw withdrawal at 100 mg/kg, ip after 1.5 hrs, ip; assay type: functional; conditions: route intraperitoneal; outline: as §2
Rattus norvegicus [16] = experiment: Effect on spontaneous pain in Sprague-Dawley rat CCI model assessed as duration of paw withdrawal at 100 mg/kg, ip after 0.5 hr; assay type: functional; conditions: route intraperitoneal
Outline: (§6)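 CCI rats (n = 4) dosed 100 mg/kg i.p. (vehicle 30% v/v PEG 400 in water). After 10 min acclimatization in a cage 5 cm above ground, cumulative time the ipsilateral paw was held off the floor over 5 min recorded, excluding locomotion lifts. Mean ± SEM; ANOVA/Bonferroni versus predrug.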

Rattus norvegicus [17] = experiment: Antihyperalgesic effects in Sprague-Dawley rat CCI model assessed as duration of paw withdrawal at 100 mg/kg, ip after 2 hrs; assay type: functional; conditions: route intraperitoneal
Rattus norvegicus [18] = experiment: Antihyperalgesic effects in Sprague-Dawley rat CCI model assessed as duration of paw withdrawal at 100 mg/kg, ip after 0.5 hr; assay type: functional; conditions: route intraperitoneal
Rattus norvegicus [19] = experiment: Anti-cold allodynia effect in Sprague-Dawley rat SNL model assessed as duration of paw withdrawal 100 mg/kg, ip after 1.5 hrs; assay type: functional; conditions: route intraperitoneal; outline: as §3
Mus musculus [20] = experiment: Anticonvulsant activity in Swiss Albino mouse at 300 mg/kg, ip after 0.5 hr by scPTZ test; assay type: functional, organism-based; parameters: dose 300 mg/kg; outline: as §1
Rattus norvegicus [21] = experiment: Anti-cold allodynia effect in Sprague-Dawley rat SNL model assessed as duration of paw withdrawal 100 mg/kg, ip after 0.5 hr; assay type: functional; conditions: route intraperitoneal; outline: as §3
Rattus norvegicus [22] = experiment: Effect on spontaneous pain in Sprague-Dawley rat CCI model assessed as duration of paw withdrawal at 100 mg/kg, ip after 2.5 hrs; assay type: functional; conditions: route intraperitoneal; outline: as §5
Mus musculus [23] = experiment: Analgesic activity in Swiss Albino mouse assessed as number of acetic acid-induced writhing per 30 min after 100 mg/kg, ip; assay type: functional; conditions: route intraperitoneal
Outline: (§7)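 Mice in groups of six dosed i.p. at 100 mg/kg, controls receiving 30% v/v PEG 400 in water. Writhing induced by i.p. 0.1 mL of 3% v/v acetic acid 1 h after drug. Writhes (abdominal stretch with at least one hind limb extended) counted over 30 min; % inhibition calculated. Mean ± SEM, Student's t test.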

Rattus norvegicus [24] = experiment: Antihyperalgesic effects in Sprague-Dawley rat SNL model assessed as duration of paw withdrawal at 100 mg/kg, ip after 0.5 hr, ip; assay type: functional; conditions: route intraperitoneal; outline: as §2
Mus musculus [25] = experiment: Anticonvulsant activity in Swiss Albino mouse at 300 mg/kg, ip after 0.5 hr by scSTY test; assay type: functional, organism-based; parameters: dose 300 mg/kg; outline: as §1
Rattus norvegicus [26] = experiment: Antihyperalgesic effects in Sprague-Dawley rat SNL model assessed as duration of paw withdrawal at 100 mg/kg, ip after 2 hrs, ip; assay type: functional; conditions: route intraperitoneal; outline: as §2
Rattus norvegicus [27] = experiment: Effect on spontaneous pain in Sprague-Dawley rat CCI model assessed as duration of paw withdrawal at 100 mg/kg, ip after 1 hr; assay type: functional; conditions: route intraperitoneal; outline: as §6
Rattus norvegicus [28] = experiment: Antihyperalgesic effects in Sprague-Dawley rat CCI model assessed as duration of paw withdrawal at 100 mg/kg, ip after 1 hr; assay type: functional; conditions: route intraperitoneal
Mus musculus [29] = experiment: Analgesic activity in Swiss Albino mouse assessed as inhibition of acetic acid-induced writhing responses at 100 mg/kg, ip; assay type: functional; conditions: route intraperitoneal; outline: as §7
Rattus norvegicus [30] = experiment: Antihyperalgesic effects in Sprague-Dawley rat SNL model assessed as duration of paw withdrawal at 100 mg/kg, ip after 2.5 hrs, ip; assay type: functional; conditions: route intraperitoneal; outline: as §2
Rattus norvegicus [31] = experiment: Effect on spontaneous pain in Sprague-Dawley rat CCI model assessed as duration of paw withdrawal at 100 mg/kg, ip after 1.5 hrs; assay type: functional; conditions: route intraperitoneal; outline: as §5

Question: Which results are given for C/C(=N\NC(=O)NCCCC(=O)O)c1cccc(N)c1?
Answer: Activity (Mus musculus [1]): inactive; Activity (Rattus norvegicus [2]): 6.5 s; Activity (Rattus norvegicus [3]): 15.2 s; Activity (Mus musculus [4]): inactive; Activity (Mus musculus [5]): Active; Activity (Mus musculus [6]): Active; Activity (Rattus norvegicus [7]): 11.2 s; Activity (Rattus norvegicus [8]): 13.5 s; Activity (Rattus norvegicus [9]): 4.8 s; Activity (Mus musculus [10]): Active; Activity (Mus musculus [11]): Active; Activity (Rattus norvegicus [12]): 1.4 s; Activity (Mus musculus [13]): inactive; Activity (Rattus norvegicus [14]): 9.9 s; Activity (Rattus norvegicus [15]): 7.3 s; Activity (Rattus norvegicus [16]): 1.7 s; Activity (Rattus norvegicus [17]): 6.6 s; Activity (Rattus norvegicus [18]): 9.3 s; Activity (Rattus norvegicus [19]): 17.5 s; Activity (Mus musculus [20]): inactive; Activity (Rattus norvegicus [21]): 4.8 s; Activity (Rattus norvegicus [22]): 2.8 s; Activity (Mus musculus [23]): 19.7; Activity (Rattus norvegicus [24]): 2.4 s; Activity (Mus musculus [25]): inactive; Activity (Rattus norvegicus [26]): 19.5 s; Activity (Rattus norvegicus [27]): 1.2 s; Activity (Rattus norvegicus [28]): 9.6 s; inhibition in vivo at 100 mg/kg (Mus musculus [29]): 89%; Activity (Rattus norvegicus [30]): 17.3 s; Activity (Rattus norvegicus [31]): 0.9 s
